Results as given in ChEMBL document CHEMBL4368909, “Identification of Dihydrofuro[3,4- d]pyrimidine Derivatives as Novel HIV-1 Non-Nucleoside Reverse Transcriptase Inhibitors with Promising Antiviral Activities and Desirable Physicochemical Properties” (J Med Chem, 2019).
Values after ≈ are worked out from the molar mass of the structure shown.

Key:
[1] = Protein binding in rat plasma assessed as recovery rate at 1 uM after 5 hrs by LC/MS analysis; assay type: ADME, cell-free
Method in brief: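 Equilibrium dialysis against plasma proteins: human plasma for line 1, Wistar rat plasma for line 2. Reference drug tested at 1 μM. Recovery rate reported alongside percent protein-binding rate.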

[2] = Aqueous solubility of the compound in FASSIF by HPLC analysis; assay type: physicochemical; conditions: simulated gi fluid
Method in brief: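 Solubility read by HPLC in fasted state simulated intestinal fluid (FaSSIF).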

[3] = Sub-acute toxicity in Kunming mouse assessed as alveolar interstitial thickening at 50 mg/kg/day, po administered for 2 weeks by hematoxylin and eosin staining-based assay; assay type: organism-based; conditions: in vivo, 336 h
Method in brief: (§1)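 Mice were dosed orally at 50 mg/kg/day for 2 weeks and observed for behavioural abnormalities during treatment. Organs were then examined by hematoxylin–eosin staining.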

[4] = Aqueous solubility of the compound at pH at 7.4 by HPLC analysis; assay type: physicochemical; conditions: buffer, pH 7.4
Method in brief: (§2)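 Aqueous solubility read by HPLC in buffer at pH 2.0, 7.0 or 7.4.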

[5] = Sub-acute toxicity in Kunming mouse assessed as alveolar hemorrhage at 50 mg/kg/day, po administered for 2 weeks by hematoxylin and eosin staining-based assay; assay type: organism-based; conditions: in vivo, 336 h; method in brief: as §1
[6] = test system: Human immunodeficiency virus 1; experiment: Antiviral activity against HIV1 harboring reverse transcriptase Y181C mutant infected in human MT4 cells assessed as reduction in virus-induced cytopathic effect after 5 days by MTT assay; assay type: functional, organism-based; conditions: Human immunodeficiency virus 1, MT4, 120 h
[7] = test system: Human immunodeficiency virus 1; experiment: Antiviral activity against HIV1 RES056 infected in human MT4 cells assessed as reduction in virus-induced cytopathic effect after 5 days by MTT assay; assay type: functional, organism-based; conditions: Human immunodeficiency virus 1, RES056, MT4, 120 h
[8] = test system: Human immunodeficiency virus 1; experiment: Antiviral activity against HIV1 harboring reverse transcriptase L100I mutant infected in human MT4 cells assessed as reduction in virus-induced cytopathic effect after 5 days by MTT assay; assay type: functional, organism-based; conditions: Human immunodeficiency virus 1, MT4, 120 h
[9] = test system: Human immunodeficiency virus 1; experiment: Antiviral activity against HIV1 harboring reverse transcriptase E138K mutant infected in human MT4 cells assessed as reduction in virus-induced cytopathic effect after 5 days by MTT assay; assay type: functional, organism-based; conditions: Human immunodeficiency virus 1, MT4, 120 h
[10] = test system: Human immunodeficiency virus 1; experiment: Antiviral activity against HIV1 harboring reverse transcriptase F227L/V106A double mutant infected in human MT4 cells assessed as reduction in virus-induced cytopathic effect after 5 days by MTT assay; assay type: functional, organism-based; conditions: Human immunodeficiency virus 1, MT4, 120 h
[11] = Aqueous solubility of the compound at pH at 7 by HPLC analysis; assay type: physicochemical; conditions: buffer, pH 7; method in brief: as §2
[12] = test system: Human immunodeficiency virus 1; experiment: Antiviral activity against wild type HIV1 3B infected in human MT4 cells assessed as reduction in virus-induced cytopathic effect after 5 days by MTT assay; assay type: functional, organism-based; conditions: Human immunodeficiency virus 1, 3B, MT4, 120 h
[13] = Sub-acute toxicity in Kunming mouse assessed as proximal convoluted tubule edema in kidney at 50 mg/kg/day, po administered for 2 weeks by hematoxylin and eosin staining-based assay; assay type: organism-based; conditions: in vivo, 336 h; method in brief: as §1
[14] = (§3) Cytotoxicity against human MT4 cells after 5 days by MTT assay; assay type: cell-based; conditions: MT4 cells
[15] = Selectivity ratio of CC50 for human MT4 cells to EC50 for HIV1 RES056 infected in human MT4 cells; assay type: toxicity, cell-based; conditions: read-out: Ratio CC50/EC50
[16] = Selectivity ratio of CC50 for human MT4 cells to EC50 for HIV1 3B infected in human MT4 cells; assay type: toxicity, cell-based; conditions: read-out: Ratio CC50/EC50
[17] = test system: Human immunodeficiency virus 2; experiment: Antiviral activity against HIV2 ROD infected in human MT4 cells assessed as reduction in virus-induced cytopathic effect after 5 days by MTT assay; conditions: Human immunodeficiency virus 2, ISOLATE ROD, MT4, 120 h
[18] = target: Human immunodeficiency virus type 1 reverse transcriptase (Human immunodeficiency virus 1, UniProt Q72547); experiment: Inhibition of recombinant HIV1 reverse transcriptase using (DIG)-dUTP and biotin-labeled dNTPs as substrate after 1 hr by ELISA
[19] = test system: MT4; experiment: as §3; assay type: cell-based; conditions: mt4, 120 h
[20] = Selectivity ratio of CC50 for human MT4 cells to EC50 for HIV1 harboring reverse transcriptase E138K mutant infected in human MT4 cells; assay type: toxicity, cell-based; conditions: read-out: Ratio CC50/EC50
[21] = Aqueous solubility of the compound at pH at 2 by HPLC analysis; assay type: physicochemical; conditions: buffer, pH 2; method in brief: as §2
[22] = Selectivity ratio of CC50 for human MT4 cells to EC50 for HIV1 harboring reverse transcriptase K103N mutant infected in human MT4 cells; assay type: toxicity, cell-based; conditions: read-out: Ratio CC50/EC50
[23] = test system: Human immunodeficiency virus 1; experiment: Resistance factor, ratio of EC50 for HIV1 harboring reverse transcriptase K103N mutant to EC50 for wild type HIV1; assay type: functional
Method in brief: (§4)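 The resistance factor is the EC50 against the mutant strain divided by the EC50 against wild-type HIV-1. Both were measured in MT-4 cells by MTT read-out of protection from virus-induced cytopathicity.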

[24] = test system: Human immunodeficiency virus 1; experiment: Resistance factor, ratio of EC50 for HIV1 harboring reverse transcriptase F227L/V106A double mutant to EC50 for wild type HIV1; assay type: functional; method in brief: as §4
[25] = Selectivity ratio of CC50 for human MT4 cells to EC50 for HIV1 harboring reverse transcriptase Y181C mutant infected in human MT4 cells; assay type: toxicity, cell-based; conditions: read-out: Ratio CC50/EC50
[26] = Selectivity ratio of CC50 for human MT4 cells to EC50 for HIV1 harboring reverse transcriptase F227L/V106A double mutant infected in human MT4 cells; assay type: toxicity, cell-based; conditions: read-out: Ratio CC50/EC50
[27] = test system: Human immunodeficiency virus 1; experiment: Resistance factor, ratio of EC50 for HIV1 harboring reverse transcriptase E138K mutant to EC50 for wild type HIV1; assay type: functional; method in brief: as §4
[28] = test system: Human immunodeficiency virus 1; experiment: Resistance factor, ratio of EC50 for HIV1 harboring reverse transcriptase Y188L mutant to EC50 for wild type HIV1; assay type: functional; method in brief: as §4
[29] = Selectivity ratio of CC50 for human MT4 cells to EC50 for HIV1 harboring reverse transcriptase L100I mutant infected in human MT4 cells; assay type: toxicity, cell-based; conditions: read-out: Ratio CC50/EC50
[30] = Selectivity ratio of CC50 for human MT4 cells to EC50 for HIV1 harboring reverse transcriptase Y188L mutant infected in human MT4 cells; assay type: toxicity, cell-based; conditions: read-out: Ratio CC50/EC50
[31] = test system: Human immunodeficiency virus 1; experiment: Antiviral activity against HIV1 harboring reverse transcriptase K103N mutant infected in human MT4 cells assessed as reduction in virus-induced cytopathic effect after 5 days by MTT assay; assay type: functional, organism-based; conditions: Human immunodeficiency virus 1, MT4, 120 h
[32] = test system: Human immunodeficiency virus 1; experiment: Antiviral activity against HIV1 harboring reverse transcriptase Y188L mutant infected in human MT4 cells assessed as reduction in virus-induced cytopathic effect after 5 days by MTT assay; assay type: functional, organism-based; conditions: Human immunodeficiency virus 1, MT4, 120 h
[33] = test system: Human immunodeficiency virus 1; experiment: Resistance factor, ratio of EC50 for HIV1 harboring reverse transcriptase L100I mutant to EC50 for wild type HIV1; assay type: functional; method in brief: as §4
[34] = test system: Human immunodeficiency virus 1; experiment: Resistance factor, ratio of EC50 for HIV1 harboring reverse transcriptase Y181C mutant to EC50 for wild type HIV1; assay type: functional; method in brief: as §4

**Q.** With `CC(=O)CC(c1ccccc1)c1c(O)c2ccccc2oc1=O` (stereo not drawn) [WARFARIN] as the molecule, how does the Drug recovery [1] read?
**A.** Its Drug recovery is 107%.

**Q.** With `Cc1cc(C#N)cc(C)c1Oc1nc(Nc2ccc(C#N)cc2)nc(N)c1Br` [ETRAVIRINE] as the molecule, how does the solubility [2] read?
**A.** The solubility was 13.2 µg/mL (≈ 30.3 µM).

**Q.** And the Activity [3]?
**A.** Its Activity is “Toxic”.

**Q.** What about the solubility ([4]; read-out: solubility) of the same molecule?
**A.** Its solubility is < 1 µg/mL.

**Q.** And the Activity [5]?
**A.** The Activity was “Toxic”.

**Q.** What about the EC50 [6] of the same molecule?
**A.** Its EC50 is 14.5 nM.

**Q.** And the EC50 [7]?
**A.** Its EC50 is 45.4 nM.

**Q.** What about the EC50 [8] of the same molecule?
**A.** Its EC50 is 6 nM.

**Q.** And the EC50 [9]?
**A.** The EC50 was 9.7 nM.

**Q.** And the EC50 [10]?
**A.** The EC50 was 19.7 nM.

**Q.** And the solubility ([11]; read-out: solubility)?
**A.** Its solubility is < 1 µg/mL.

**Q.** And the EC50 [12]?
**A.** The EC50 was 5.1 nM.

**Q.** And the Activity [13]?
**A.** The Activity was “Toxic”.

**Q.** Which CC50 at 120 h [14] does the source give for `Cc1cc(C#N)cc(C)c1Oc1nc(NC2CCN(Cc3cccc(C(N)=O)c3)CC2)nc2c1SCCC2` here?
**A.** The CC50 at 120 h was 5800 nM.

**Q.** And the selectivity ratio [15]?
**A.** The selectivity ratio was 5.5.

**Q.** And the selectivity ratio [16]?
**A.** The selectivity ratio was 1140.

**Q.** What about the EC50 [7] of the same molecule?
**A.** The EC50 was 1050 nM.

**Q.** What about the EC50 [17] of the same molecule?
**A.** Its EC50 is > 5800 nM.

**Q.** And the EC50 [12]?
**A.** Its EC50 is 5.1 nM.

**Q.** Which results are given for `Cc1cc(C#N)cc(C)c1Oc1nc(NC2CCN(Cc3ccc(S(C)(=O)=O)cc3)CC2)nc2c1COC2`?
**A.** solubility [2]: 23.6 µg/mL (≈ 44.2 µM); solubility [4]: < 1 µg/mL; IC50 [18]: 77 nM; CC50 [19]: 31300 nM; EC50 [6]: 4.9 nM; selectivity ratio [20]: 3990; solubility [21]: 164 µg/mL (≈ 307 µM); selectivity ratio [15]: 752; selectivity ratio [22]: 15200; selectivity ratio [16]: 15900; Ratio EC50 [23]: 1; Ratio EC50 [24]: 3.7; selectivity ratio [25]: 6320; selectivity ratio [26]: 4350; Ratio EC50 [27]: 4; EC50 [7]: 41.6 nM; EC50 [8]: 3.4 nM; EC50 [9]: 7.8 nM; EC50 [10]: 7.2 nM; Ratio EC50 [28]: 4; EC50 [17]: > 27000 nM; selectivity ratio [29]: 9050; selectivity ratio [30]: 3940; EC50 [31]: 2 nM; solubility [11]: 1.37 µg/mL (≈ 2.57 µM); EC50 [12]: 1.9 nM; EC50 [32]: 7.9 nM; Ratio EC50 [33]: 1.8; Ratio EC50 [34]: 2.5
